# HSF1 activator: increases HSF-1 driven luciferase reporter signal | NIH3T3-HGL HSF-1 luciferase reporter, MG132, 8 h; 100% = twice DMSO control signal | activation, % at 9 µM | AID 504408 | 300,000 compounds, 1.7% hits;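 active means mean replicate activation of at least 50% with a set share of replicates each reaching 50%; inconclusive means only one of those two conditions met; inactive means mean below 50% and too few replicates reaching it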;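 further: 0% = median of the neutral control wells and 100% = twice that signal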
# HSF1 inh: HSF1 inhibition; activity change, negative = inhibition, % at 7.5 µM (by protocol); 300,000 compounds, 0.77% hits; AID 2098; NIH3T3-HGL HSE-luciferase, MG132-induced, luminescence 8 h; active compounds read low;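 active means more than half of replicate wells show activity change below -50%, luminescence cut by over half; inconclusive means some wells, but at most half, below -50%; inactive means no replicate well below -50%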;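 further: luciferase reports HSF-1 transcriptional activity via heat shock element; 0% = median of DMSO wells and -100% = zero luminescence signal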
# PHOSPHO1 inh: PHOSPHO1 (human) inhibition | recombinant PHOSPHO1, absorbance phosphatase assay | inhibition, % at 13.3 µM | 290,000 compounds, 1.1% hits | Q8TCT1 | AID 1565; in the data active means inhibition above about 60%
# CHT block: human CHT choline transport inhibition | CHT-expressing cells, membrane potential dye, choline response; active compounds read low | B-score at 10 µM | Q9GZV3 | 310,000 compounds, 0.86% hits | AID 488975;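 active means B-score over 3 SD under the library average, and starting fluorescence ratio not unusually high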;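 further: choline stimulus applied at its EC90 after an EC20 pre-addition; B-score computed on integrated fluorescence ratio after choline addition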
# Target sequence (Q9GZV3 whole entry, looked up): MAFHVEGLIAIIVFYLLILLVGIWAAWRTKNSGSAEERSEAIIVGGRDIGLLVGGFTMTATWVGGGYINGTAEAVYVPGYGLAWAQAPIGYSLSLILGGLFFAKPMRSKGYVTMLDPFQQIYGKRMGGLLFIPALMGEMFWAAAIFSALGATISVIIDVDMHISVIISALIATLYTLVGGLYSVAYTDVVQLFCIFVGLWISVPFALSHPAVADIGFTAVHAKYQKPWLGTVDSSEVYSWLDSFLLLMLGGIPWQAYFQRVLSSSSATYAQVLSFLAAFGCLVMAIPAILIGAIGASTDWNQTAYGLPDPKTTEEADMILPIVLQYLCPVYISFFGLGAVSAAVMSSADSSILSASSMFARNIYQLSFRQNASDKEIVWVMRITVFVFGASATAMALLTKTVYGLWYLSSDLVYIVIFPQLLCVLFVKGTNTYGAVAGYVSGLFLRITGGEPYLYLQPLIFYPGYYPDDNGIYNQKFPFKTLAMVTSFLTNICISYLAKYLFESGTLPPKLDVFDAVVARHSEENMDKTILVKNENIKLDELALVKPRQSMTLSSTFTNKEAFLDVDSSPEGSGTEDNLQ
# Lipid droplet: hepatic lipid droplet formation modulation | 240,000 compounds, 0.4% hits | AML12 mouse hepatocytes, oleate lipid droplets, BODIPY imaging | inhibition, % at 6.5 µM | AID 1656;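 active means lipid droplet intensity inhibited by at least 50%, with more than 500 cells counted; inconclusive means wells with under 300 cells, treated as cytotoxic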
#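 material = mouse AML12 hepatocyte cell line, fixed after treatment | also added = 100 µM oleic acid challenge | doses = compound at 6.5 µM only | schedule = overnight exposure | technique = Image-based BODIPY and DAPI two-channel analysis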
# CHT PAM: human CHT allosteric activation. Q9GZV3. CHT-expressing cells, membrane potential dye, choline EC20; active compounds read high; LV-AA mutant CHT in HEK293 cells. B-score at 10 µM. 310,000 compounds, 0.49% hits. AID 488977;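 active means initial fluorescence not abnormally high and integrated response B-score, plate-corrected, over 3 SD above library mean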
# * marks the source's active call; other numbers are inactive results; i = inactive; ? = inconclusive; nt = no result shown. Sampled rows, rich in hits. Any-hit rate of the full collection: about 4.9%.
SMILES,HSF1 activator,HSF1 inh,PHOSPHO1 inh,CHT block,Lipid droplet,CHT PAM
Cc1ccc(S(=O)(=O)N(C)c2c(C)ccc(S(=O)(=O)N3CCN(C)CC3)c2C)cc1,-70,-60*,-5,i,0,i
O=C(Nc1ccc2c(c1)OCO2)c1cc(-c2ccccc2Cl)on1,57*,14,8,i,0,i
O=S(=O)(C/C(=C/CO)S(=O)(=O)c1ccccc1)c1ccccc1,-79,-77*,18,i,nt,i
CCOc1ccc(NC(=O)NCc2ccco2)cc1,7,-4,67*,i,0,i
CCn1c(SCC(=O)NNC(=S)Nc2ccccc2)nnc1-c1ccc(Cl)cc1,20,-4,-2,i,25,i
COc1ccccc1NC(=O)C(C)OC(=O)Cn1cnc2c1c(=O)n(C)c(=O)n2C (configuration not stated),10,-2,nt,i,nt,i
Cc1onc(-c2ccccc2Cl)c1C(=O)NC(=S)NCC(=O)c1ccccc1,12,6,63*,i,-17,i
Cc1ccc(OCC(=O)Nc2cccc(S(=O)(=O)N3CCOCC3)c2)c([N+](=O)[O-])n1,-8,-3,12,i,26,i
CCOC(=O)Nc1c2ccccc2nc2ccccc12,16,7,20,i,-3,i
CCN(CC)CCn1c(=N)n(CC(O)c2ccco2)c2ccccc21 (configuration not stated),-5,-5,-3,i,-1,i
CCn1c(SCC(=O)c2cc(C)n(CC3CCCO3)c2C)nc2ccccc21 (configuration not stated),7,-13,73*,i,nt,i
O=C(CC1CS(=O)(=O)CC1CC(=O)Nc1ccc2c(c1)OCCO2)Nc1ccc2c(c1)OCCO2 (configuration not stated),-86,-82*,29,i,-6,i
COc1ccc(CCNC(=O)Cc2ccc(OC)c(OC)c2)cc1OC,6,2,44,i,-5,i
COC(=O)c1ccc(CNC(=O)C(NC(=O)c2ccco2)C(C)C)cc1 (configuration not stated),-66,-58*,28,i,16,i
Cn1c(SCC(=O)c2ccc(O)c(O)c2)nnc1-c1cccs1,-5,-2,62*,i,nt,i
Cc1ccc2[nH]cc(CCNC(=O)CN3C(=O)c4ccccc4C3=O)c2c1,73*,24,-1,i,5,i
O/N=C/c1ccc(OCc2ccccc2)c(Br)c1,66*,47,-7,i,9,i
O/N=C/c1ccc(OCc2ccccc2)c(Cl)c1,58*,39,-9,i,-22,i
Cc1ccccc1-n1c(-c2ccc(Cl)cc2)cnc1SCC(=O)NC1CCS(=O)(=O)C1 (configuration not stated),70*,14,-3,i,10,i
Cc1nc(C(C)NC(=O)c2ccc(OC3CCN(Cc4ccccn4)CC3)cc2)c(C)s1 (configuration not stated),18,2,81*,i,-12,i
COCCCN(CC(=O)Nc1ccc(N2CCOCC2)cc1)S(=O)(=O)c1ccccc1,0,-9,52,i,-7,i
O=C(Nc1ccc(O)c(-c2nc3ccccc3o2)c1)C1(c2ccccc2)CCCC1,31,1,26,i,nt,i
COc1ccc(OC)c(NC(=O)Cc2coc3ccc(C)cc23)c1,8,9,-44,i,10,i
CCOc1ccc(N(CC(=O)Nc2ccc(OC)cc2)S(=O)(=O)c2c(C)noc2C)cc1,-6,0,-2,i,nt,i
CCN(C(=O)c1ccc2c(SCC(=O)O)c3c(nc2c1)CCC3)c1cc(Cl)ccc1OC,-79,-73*,19,i,-2,i
SMILES,HSF1 activator,HSF1 inh,PHOSPHO1 inh,CHT block,Lipid droplet,CHT PAM
COc1cc(C2CC(=O)Oc3c(C(CCN4CCCC(C)C4)c4ccc(N(C)C)cc4)c(OC)cc(OC)c32)cc(OC)c1OC (configuration not stated),10,5,22,i,-2,i
Cc1cc(C(=O)Nc2ccc(Br)cc2F)n(-c2ccccc2)n1,4,3,-104,i,-8,i
C/C(N)=C(/C#N)C(=O)CSc1nnc(Nc2ccccc2)s1,55*,30,-46,i,2,i
COc1ccc2oc(=O)c(C(=O)N3CCN(c4ccccc4)CC3)cc2c1,82*,44,4,i,nt,i
CC1=NOC(=O)/C1=C/c1ccc(O)cc1,-4,0,-6,i,-9,i
CCOc1ccc(NC(=S)N(Cc2ccc(Cl)cc2)Cc2ccco2)cc1,176*,121,-33,i,nt,i
CCCCc1ccc(NC(=S)NCc2ccc(OC)cc2)cc1,51*,8,42,i,nt,i
COc1ccc(-n2c(-c3ccccc3)c[n+]3c2CCC3)cc1,-13,-3,36,i,0,i
CCc1nnc(NC(=O)CN2C(=O)c3ccccc3C2=O)s1,-6,-16,74*,i,nt,i
COc1ccccc1/C=C/C(=O)Nc1cccnc1,3,5,23,i,5,i
Cc1cc(SCc2ccc([N+](=O)[O-])cc2)nc(=O)[nH]1,69*,34,18,i,-2,i
O=C(c1ccco1)c1coc2c1cc(O)c1ccccc12,68*,36,50,i,2,i
CCOC(=O)c1ccc(N=c2ssnc2Cl)cc1,-26,-13,77*,nt,9,nt
COc1ccc(C(=O)CN2C(=O)c3ccccc3S2(=O)=O)cc1,-68,-65*,33,i,-9,i
COCCOC(=O)c1c(C)nc(SCC(=O)Nc2cccc3ccccc23)c(C#N)c1-c1ccco1,10,-1,-12,i,-2,i
CC(C)OC(=O)c1cc(NC(=O)C2C3C=CC(O3)C2C(=O)O)cc(C(=O)OC(C)C)c1 (configuration not stated),-13,-12,34,i,0,i
CCN1CCN(C2=C(NS(=O)(=O)c3ccc(C)cc3)C(=O)c3ccccc3C2=O)CC1,-2,-6,29,i,-15,i
Cc1cc(C)c(S(=O)(=O)/N=C2/C=C(Sc3ncn[nH]3)C(=O)c3ccccc32)cc1C,nt,nt,69*,i,-2,i
COC(=O)C1=CN(CCCN2CCCC2=O)C=C(C(=O)OC)C1c1ccccc1C(F)(F)F,nt,nt,30,i,nt,i
CCNc1nc(NCC)n2c(SCC(=O)Nc3cccc(F)c3)nnc2n1,-3,-3,nt,i,nt,i
Cc1nnc(SCC(=O)NC(=O)Nc2ccc3c(c2)OCCO3)n1N,22,0,10,i,-5,i
O=S(N1CCc2ccccc21)C12CC3CC(CC(C3)C1)C2 (configuration not stated),-11,-3,1,i,3,i
N=c1n(CCN2CCCCC2)c2ccccc2n1CC(O)c1ccco1 (configuration not stated),-4,-8,12,i,2,i
Cc1ccc(-c2cc(C(=O)O)c3cc(Br)ccc3n2)o1,-4,4,44,i,-4,i

# Compound activity (PubChem BioAssay)
